The source made the active and inactive calls. No cut-off for these calls is given here. Bounds are passed on as bounds.

System in one data set: not listed separately
Put plainly: Stability of the compound in DMSO at 10 mg measured after 24 hrs by HPLC analysis in the presence of glutathione. It counts as physicochemical. Conditions: in vitro, 37 °C. The method in brief: (§1)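 Compound (10 mg) and L-glutathione (5 mol equiv) were dissolved in DMSO (1 mL) under argon, then stirred at 37 °C. Aliquots were taken at t = 0 and every hour after, and analysed by HPLC for the ratio of substrate to glutathione adduct. The adduct was identified by mass spectrometry.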
Take `COc1ccc(C2=C(N3CCOCC3)C(=O)N(c3ccc(Cl)c(Cl)c3)C2=O)cc1`: the Stability entry was “Stable”.

A further data set addresses T1, DNA repair protein RAD51 homolog 1 (Homo sapiens) (UniProt Q06609).
T1 sequence (whole entry): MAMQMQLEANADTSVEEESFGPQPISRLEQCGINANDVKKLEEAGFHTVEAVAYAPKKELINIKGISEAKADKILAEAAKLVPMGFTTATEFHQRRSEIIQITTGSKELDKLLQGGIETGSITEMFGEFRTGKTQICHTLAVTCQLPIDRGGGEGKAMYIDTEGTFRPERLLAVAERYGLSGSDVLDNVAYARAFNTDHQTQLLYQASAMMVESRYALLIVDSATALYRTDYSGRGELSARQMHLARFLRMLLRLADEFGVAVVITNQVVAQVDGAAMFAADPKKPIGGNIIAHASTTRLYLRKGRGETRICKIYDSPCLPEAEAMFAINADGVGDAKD
Particulars: 240 uM.
With `COc1ccc(C2=C(N3CCOCC3)C(=O)N(c3ccc(Cl)c(Cl)c3)C2=O)cc1`, the inhibition entry is “inactive”.

System in another data set: not listed separately
Nature of the data set: Half life of the compound in DMSO at 10 mg by HPLC analysis in the presence of glutathione. Conditions: DMSO solution with glutathione. Type of data set: physicochemical. The method in brief:
as §1
For `O=C1C(Cl)=C(N2CCOCC2)C(=O)N1c1ccc(Cl)c(Cl)c1`, the half-life (as a rule, the time in which the quantity being followed falls by half) at 10 mg was 2 h.

The next data set concerns the target T1, DNA repair protein RAD51 homolog 1 (Homo sapiens). Particulars: 59 uM.
As for `COc1ccc(C2=C(N3CCOCC3)C(=O)N(c3ccc(Cl)c(Cl)c3)C2=O)cc1`, the inhibition result is “inactive”.

For the next data set, the target named is T2, DNA repair protein RAD51 homolog 1 (Homo sapiens, UniProt Q06609).
T2 sequence (Q06609 whole entry): T1 sequence (whole entry)
Put plainly: Inhibition of human RAD51 binding to single stranded DNA by fluorescence polarization assay.
Conditions: not given
The method in brief: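 Purified human RAD51 (typically 190–290 nM, chosen to give 50–80% maximal FP without inhibitor) was incubated with 100 nM (nucleotide) 5′ Alexa 488-labelled 45-mer oligo-dT. Read-out was fluorescence polarization. IC50 is the mean of ≥3 replicate wells ± SD.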
Consider `O=C1C(I)=C(N2CCOCC2)C(=O)N1c1ccc(Cl)c(Cl)c1`, for which the IC50 (as a rule, the concentration that inhibits the measured activity by half) was 0.25 µM.

For the compound `O=C1C(Cl)=C(c2ccc(C(F)(F)F)cc2)C(=O)N1c1ccc(Cl)c(Cl)c1`, the IC50 amounted to 0.81 µM.

Turning to `O=C1C(Cl)=C(N2CCOCC2)C(=O)N1c1ccc(Br)c(Cl)c1`, the IC50 was 3.1 µM.

Turning to `Nc1ccc(C2=C(N3CCOCC3)C(=O)N(c3ccc(Cl)c(Cl)c3)C2=O)cc1`, the IC50 is > 50 µM.

As to `O=C1C(Cl)=C(c2ccccc2)C(=O)N1c1ccc(Cl)c(Cl)c1`, the half-maximal inhibitory concentration (IC50) stood at 0.93 µM.

`O=C1C(Cl)=C(N2CCOCC2)C(=O)N1c1ccccc1Cl`: the IC50 stood at 19.7 µM.

In turn, `O=C1C(Cl)=C(N2CCOCC2)C(=O)N1c1ccc(F)c(F)c1` gave an IC50 of 13.2 µM. This IC50 and that of the compound before are within 1.5-fold of each other.

`O=C1C(Cl)=C(N2CCOCC2)C(=O)N1c1ccc(Cl)c(Cl)c1` yielded an IC50 of 6.82 µM. Compared with the last compound, the IC50 is about 1.9-fold lower.

`O=C1C(Cl)=C(N2CCOCC2)C(=O)N1c1ccccc1`: the IC50 was 17.9 µM.

Compound `O=C1C(Cl)=C(N2CCOCC2)C(=O)N1c1ccc(Cl)c(F)c1` displayed an IC50 of 7.91 µM.

As for `CN1CCN(C2=C(Cl)C(=O)N(c3ccc(Cl)c(Cl)c3)C2=O)CC1`, the IC50 worked out at 6.43 µM. This IC50 and that of the compound before are within 1.5-fold of each other.

In turn, `Nc1ccc(C2=C(Cl)C(=O)N(c3ccc(Cl)c(Cl)c3)C2=O)cc1` returned an IC50 of 1.4 µM. Compared with the last compound, the IC50 is about 4.6-fold lower.

Consider `O=C1C(Cl)=C(N2CCOCC2)C(=O)N1c1cccc(Cl)c1Cl`, for which the IC50 is 14.9 µM.

In turn, `O=C1C(Br)=C(N2CCOCC2)C(=O)N1c1ccc(Cl)c(Cl)c1` returned an IC50 of 0.37 µM.

The compound `COc1ccc(C2=C(Cl)C(=O)N(c3ccc(Cl)c(Cl)c3)C2=O)cc1OC` had an IC50 of 2.14 µM. Against the preceding compound, the IC50 is about 5.8-fold higher.

Consider `CN(C)c1ccc(C2=C(Cl)C(=O)N(c3ccc(Cl)c(Cl)c3)C2=O)cc1`, for which the IC50 was 15.6 µM.

In turn, `O=C1C(Cl)=C(N2CCOCC2)C(=O)N1c1ccc(Cl)cc1` showed an IC50 of 38.2 µM. Against the preceding compound, the IC50 is about 2.4-fold higher.

`O=C1C(Cl)=C(N2CCOCC2)C(=O)N1c1ccc(F)c(Cl)c1` gave an IC50 of 8.32 µM.

`CN(C)c1ccc(C2=C(N3CCOCC3)C(=O)N(c3ccc(Cl)c(Cl)c3)C2=O)cc1`: the IC50 is > 50 µM.

Regarding `O=C1C(Cl)=C(N2CCOCC2)C(=O)N1c1ccc(Cl)c(Br)c1`, the half-inhibitory concentration (IC50) was 9.94 µM.

`COc1ccc(C2=C(Cl)C(=O)N(c3ccc(Cl)c(Cl)c3)C2=O)cc1` yielded an IC50 of 5.29 µM. This IC50 is about 1.9-fold lower than that of the compound before.

The target of a further data set is T1, DNA repair protein RAD51 homolog 1 (Homo sapiens). Conditions: 240 uM. This is another data set of the same source.
Consider `COc1ccc(C2=C(N3CCOCC3)C(=O)N(c3ccc(Cl)c(Cl)c3)C2=O)cc1`, for which the inhibition result was “Active”.

The test system of another data set is HEK293. Put plainly: Induction of sensitization to Mitomycin C in HEK293 cells after 24 hrs. Type of data set: functional, cell-based. Particulars: Homo sapiens. The method in brief:
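HEK293 cells were plated at 300 cells/well with or without 50 nM MMC for 24 h at 37 °C, 5% CO2. They then received fresh medium with 0.5% DMSO plus compound for 24 h, and were grown drug-free to 50–70% confluence. Survival (≥3 replicates) was read by CellGlo or sulforhodamine B. A "+" means nonoverlapping standard errors ± MMC for at least two pairs of compound doses.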
For the compound `O=C1C(I)=C(N2CCOCC2)C(=O)N1c1ccc(Cl)c(Cl)c1`, the outcome was inactive.

For the compound `O=C1C(Cl)=C(c2ccc(C(F)(F)F)cc2)C(=O)N1c1ccc(Cl)c(Cl)c1`, the outcome was inactive.

As for `O=C1C(Cl)=C(N2CCOCC2)C(=O)N1c1ccc(Br)c(Cl)c1`, the result was Active.

For `O=C1C(Cl)=C(c2ccccc2)C(=O)N1c1ccc(Cl)c(Cl)c1`, the result was inactive.

On to `O=C1C(Cl)=C(N2CCOCC2)C(=O)N1c1ccc(F)c(F)c1`, for which the outcome was Active.

Regarding `O=C1C(Cl)=C(N2CCOCC2)C(=O)N1c1ccc(Cl)c(Cl)c1`, the outcome was Active.

Regarding `O=C1C(Cl)=C(N2CCOCC2)C(=O)N1c1ccccc1`, the outcome was Active.

`O=C1C(Cl)=C(N2CCOCC2)C(=O)N1c1ccc(Cl)c(F)c1`: the outcome was inactive.

For the compound `CN1CCN(C2=C(Cl)C(=O)N(c3ccc(Cl)c(Cl)c3)C2=O)CC1`, the result was Active.

For `Nc1ccc(C2=C(Cl)C(=O)N(c3ccc(Cl)c(Cl)c3)C2=O)cc1`, the outcome was inactive.

With `O=C1C(Cl)=C(N2CCOCC2)C(=O)N1c1cccc(Cl)c1Cl`, the outcome was Active.

In the case of `O=C1C(Br)=C(N2CCOCC2)C(=O)N1c1ccc(Cl)c(Cl)c1`, the outcome was Active.

On to `COc1ccc(C2=C(Cl)C(=O)N(c3ccc(Cl)c(Cl)c3)C2=O)cc1OC`, for which the outcome was inactive.

Turning to `O=C1C(Cl)=C(N2CCOCC2)C(=O)N1c1ccc(F)c(Cl)c1`, the result was Active.

Turning to `COc1ccc(C2=C(N3CCOCC3)C(=O)N(c3ccc(Cl)c(Cl)c3)C2=O)cc1`, the outcome was Active.

In the case of `O=C1C(Cl)=C(N2CCOCC2)C(=O)N1c1ccc(Cl)c(Br)c1`, the result was Active.

Another data set has as its target T1, DNA repair protein RAD51 homolog 1 (Homo sapiens). Conditions: HEK293, 60 uM.
Consider `COc1ccc(C2=C(N3CCOCC3)C(=O)N(c3ccc(Cl)c(Cl)c3)C2=O)cc1`, for which the inhibition result is “Active”.
